Experimental data reported in PMC3703767 (Virology, 2008).

Key:
[1] = tested on: Laboratory variant 2 5′ ORF1 sequence; assay: Luciferase reporter assay, Laboratory variant 2 leader; assay type: biochemical
Summary of the method: (§1)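 In vitro translation in nuclease-treated rabbit reticulocyte lysate. The target 5′-end leader sits upstream of firefly luciferase; RNA is T7-transcribed from NotI-cut plasmid (1 nM final). Test compound is added at 0.01–83 μM final, and reactions run 75 min at 37 °C, then are chilled on ice. Percent inhibition is calculated from luciferase signal versus no-compound reaction. Each assay was run at least twice, by two investigators in separate labs.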

[2] = tested on: Hu/NoV/GI.1/Norwalk virus/1968/US 5′ ORF1 sequence; assay: Luciferase reporter assay, Norwalk leader; assay type: biochemical, human norovirus; conditions: target with 1 mismatch to Noro 1.1; luciferase signal
Summary of the method: as §1

[3] = tested on: Bo/NoV/GIII.1/Jena/1998/DEU 5′ ORF1 sequence; assay: Luciferase reporter assay, Jena bovine norovirus leader; assay type: biochemical
Summary of the method: as §1

[4] = tested on: Norwalk virus replicon in HG23 cells; assay: PMO inhibition of norovirus protein expression in replicon cell line HG23; assay type: cell-based; conditions: 16 μM, 5-day incubation, immunofluorescence
Summary of the method: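 HG23 cells (Huh-7-derived Norwalk replicon line, DMEM/10% FBS/0.25 mg/ml neomycin) received 16 μM unconjugated morpholino by nucleofection (solution L, program A020). A total of 2×10^6 cells were seeded and incubated 5 days at 37 °C. Cells were then fixed in ice-cold methanol and analysed by immunofluorescence with guinea pig antisera against Norwalk VP1 and RdRP.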

[5] = tested on: Hu/NoV/GI.6/WUG1/2000/JP 5′ ORF1 sequence; assay: Luciferase reporter assay, WUG1 leader; assay type: biochemical, human norovirus; conditions: target with 1 mismatch to Noro 1.1; luciferase signal
Summary of the method: as §1

[6] = tested on: Hu/NoV/GI.2/Southampton/1991/UK 5′ ORF1 sequence; assay: Luciferase reporter assay, Southampton leader; assay type: biochemical, human norovirus; conditions: target with 0 mismatches to Noro 1.1; luciferase signal
Summary of the method: as §1

[7] = tested on: Laboratory variant 3 5′ ORF1 sequence; assay: Luciferase reporter assay, Laboratory variant 3 leader; assay type: biochemical
Summary of the method: as §1

[8] = tested on: Hu/NoV/GII.4/CN3050/1998/USA 5′ ORF1 sequence; assay: Luciferase reporter assay, CN3050 leader; assay type: biochemical, human norovirus
Summary of the method: as §1

[9] = tested on: Hu/NoV/GII.12/CN2753/1998/USA 5′ ORF1 sequence; assay: Luciferase reporter assay, CN2753 leader; assay type: biochemical, human norovirus; conditions: target with 2 mismatches to Noro 1.1; luciferase signal
Summary of the method: as §1

[10] = tested on: Laboratory variant 1 5′ ORF1 sequence; assay: Luciferase reporter assay, Laboratory variant 1 leader; assay type: biochemical
Summary of the method: as §1

[11] = tested on: Norwalk virus replicon in HG23 cells; assay: Norwalk virus RNA in replicon-bearing HG23 cells; assay type: cell-based; conditions: 16 μM, quantitative real-time RT-PCR, data not shown
Summary of the method: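 HG23 replicon cells were electroporated with 16 μM test compound and incubated 5 days at 37 °C. Replicon RNA in treated and untreated cells was then quantified by single-step real-time RT-PCR with a standard curve in each run. Cycling: 45 °C 30 min, 95 °C 10 min, then 45 cycles of 95 °C 30 s, 50 °C 1 min, 72 °C 30 s.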

[12] = tested on: Hu/No.V/GII.4/Lordsdale/1993/UK 5′ ORF1 sequence; assay: Luciferase reporter assay, Lordsdale leader; assay type: biochemical, human norovirus
Summary of the method: as §1

[13] = tested on: MNV-1; assay: Mouse norovirus PPMO inhibition assay in RAW264.7 cells; assay type: cell-based, murine norovirus
Summary of the method: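 RAW264.7 cells (2×10^5/well) were seeded and incubated overnight, then rinsed and exposed 4 h to test compound in plain DMEM (8 replicate wells). They were rinsed again and infected with MNV-1.CW1 for 2 h at 37 °C, then kept 3 days at 37 °C. Wells were formalin-fixed and stained with crystal violet; methanol-eluted stain was read at A570. Variants used fixed compound with 10-fold virus dilutions (20–2×10^5 PFU/well), or 1.25–80 μM compound with 2×10^4 PFU/well. % lysis = ([treated]−[treated+infected])/[treated]×100.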

[14] = target with 6 mismatches to Noro 1.1, luciferase signal

CGACGCCATCATCATTCAC [Noro 1.1]
inhibition of translation ([1]; LabVar 2, 5 nucleotide changes): less efficiently | Outcome of in vitro assay ([1]; target with 5 mismatches to Noro 1.1, luciferase signal): Inhibition (Inhibition defined as > 60% reduction of protein synthesis, as defined by luciferase signal.) | Outcome of in vitro assay [2]: Inhibition (Inhibition defined as > 60% reduction of protein synthesis, as defined by luciferase signal.) | maximal inhibition achieved ([3]; range of concentrations tested, 0.01 to 83 μM): ≤ 57% | Outcome of in vitro assay [3, 14]: No inhibition | Norwalk virus protein translation in HG23 cells [4]: effectively inhibited norovirus protein translation | Outcome of in vitro assay [5]: Inhibition (Inhibition defined as > 60% reduction of protein synthesis, as defined by luciferase signal.) | Outcome of in vitro assay [6]: Inhibition (Inhibition defined as > 60% reduction of protein synthesis, as defined by luciferase signal.) | inhibition of translation ([7]; LabVar3, 6 nucleotide differences, data not shown): completely failed to inhibit translation | Outcome of in vitro assay [7, 14]: No inhibition | inhibition of translation achieved ([8]; GII.4 variant): 100% | Outcome of in vitro assay ([8]; target with 3 mismatches to Noro 1.1, luciferase signal): Inhibition (Inhibition defined as > 60% reduction of protein synthesis, as defined by luciferase signal.) | Outcome of in vitro assay [9]: Inhibition (Inhibition defined as > 60% reduction of protein synthesis, as defined by luciferase signal.) | inhibition of translation ([10]; LabVar 1, 4 nucleotide changes): less efficiently | Outcome of in vitro assay ([10]; target with 4 mismatches to Noro 1.1, luciferase signal): Inhibition (Inhibition defined as > 60% reduction of protein synthesis, as defined by luciferase signal.) | Norwalk virus RNA level [11]: did not see a significant reduction in RNA | inhibition of translation achieved ([12]; GII.4 variant): 100% | Outcome of in vitro assay ([12]; target with 2 mismatches to Noro 1.1, luciferase signal): Inhibition (Inhibition defined as > 60% reduction of protein synthesis, as defined by luciferase signal.)

CGTTGCCATCCTCATTTCAC [PPMO B]
dose of MNV-1 whose replication is completely inhibited ([13]; PPMO B 20 μM, MNV-1 20 to 2 × 10^5 PFU/well, 8 replicates): 2 × 10^3 PFU

CGCAGAAGATGGCGTTGCCATCCTC [PPMO C]
effectiveness in inhibiting viral replication ([13]; 20 μM PPMO, 2 × 10^4 PFU/well MNV-1): 70% | maximal dose of MNV-1 inhibited ([13]; PPMO C 80 μM, MNV-1 20 to 2 × 10^5 PFU/well, 8 replicates): up to 2 × 10^5 PFU
